According to ChEMBL document CHEMBL1212768, “Screening and quantification of the expression of antibiotic resistance genes in Acinetobacter baumannii with a microarray” (2010):
In brackets after ≈: the same amount, converted by molar mass.

Tests used:
Format in all cases: functional
Acinetobacter baumannii [1] = assay: Antibacterial activity against Acinetobacter baumannii BM4587 by antimicrobial susceptibility assay
In short: (§1)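 MICs measured by Etest on Mueller-Hinton agar. Disk diffusion on the same medium was used for susceptibility screening. Strains were grown at 37°C in brain heart infusion broth or agar. Mutants were picked from antibiotic gradient plates, taking colonies growing above the normal MIC. Those resistant to several drug classes by diffusion were kept.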

Acinetobacter baumannii [2] = assay: Antibacterial activity against Acinetobacter baumannii BM4454 by antimicrobial susceptibility assay; in short: as §1
Acinetobacter baumannii [3] = assay: Antibacterial activity against multidrug-resistant Acinetobacter baumannii BM4665 by antimicrobial susceptibility assay; in short: as §1
Acinetobacter baumannii [4] = assay: Antibacterial activity against multidrug-resistant Acinetobacter baumannii BM4666 by antimicrobial susceptibility assay; in short: as §1
Acinetobacter baumannii [5] = assay: Antibacterial activity against Acinetobacter baumannii BM4467 by antimicrobial susceptibility assay; in short: as §1
Acinetobacter baumannii [6] = assay: Antibacterial activity against multidrug-resistant Acinetobacter baumannii BM4668 by antimicrobial susceptibility assay; in short: as §1
Acinetobacter baumannii [7] = assay: Antibacterial activity against Acinetobacter baumannii CIP70-10 by antimicrobial susceptibility assay; in short: as §1
Acinetobacter baumannii [8] = assay: Antibacterial activity against multidrug-resistant Acinetobacter baumannii AYE by antimicrobial susceptibility assay; in short: as §1
Acinetobacter baumannii [9] = assay: Antibacterial activity against multidrug-resistant Acinetobacter baumannii BM4675 by antimicrobial susceptibility assay; in short: as §1
Acinetobacter baumannii [10] = assay: Antibacterial activity against multidrug-resistant Acinetobacter baumannii BM4676 by antimicrobial susceptibility assay; in short: as §1

Compound | MIC (Acinetobacter baumannii [1]) [µg/mL] | MIC (Acinetobacter baumannii [2]) [µg/mL] | MIC (Acinetobacter baumannii [3]) [µg/mL] | MIC (Acinetobacter baumannii [4]) [µg/mL] | MIC (Acinetobacter baumannii [5]) [µg/mL] | MIC (Acinetobacter baumannii [6]) [µg/mL] | MIC (Acinetobacter baumannii [7]) [µg/mL] | MIC (Acinetobacter baumannii [8]) [µg/mL] | MIC (Acinetobacter baumannii [9]) [µg/mL] | MIC (Acinetobacter baumannii [10]) [µg/mL]
CC1(C)S[C@@H]2[C@H](NC(=O)[C@H](C(=O)O)c3ccsc3)C(=O)N2[C@H]1C(=O)O [TICARCILLIN] | 6 (≈ 15.6 µM) | 8 (≈ 20.8 µM) | 2 (≈ 5.2 µM) | 16 (≈ 41.6 µM) | 12 (≈ 31.2 µM) | 24 (≈ 62.4 µM) | 24 (≈ 62.4 µM) | > 256 | > 256 | > 256
C[C@@H](O)[C@H]1C(=O)N2C(C(=O)O)=C(SCCNC=N)C[C@H]12 [IMIPENEM ANHYDROUS] | 0.19 (≈ 0.635 µM) | 0.25 (≈ 0.835 µM) | 0.5 (≈ 1.67 µM) | 0.19 (≈ 0.635 µM) | 0.25 (≈ 0.835 µM) | 0.25 (≈ 0.835 µM) | 0.25 (≈ 0.835 µM) | 1 (≈ 3.34 µM) | 2 (≈ 6.68 µM) | > 32
CC(C)(O/N=C(\C(=O)N[C@@H]1C(=O)N2C(C(=O)[O-])=C(C[n+]3ccccc3)CS[C@H]12)c1csc(N)n1)C(=O)O [CEFTAZIDIME] | 4 (≈ 7.32 µM) | 6 (≈ 11 µM) | 3 (≈ 5.49 µM) | 12 (≈ 22 µM) | 8 (≈ 14.6 µM) | 16 (≈ 29.3 µM) | 6 (≈ 11 µM) | > 256 | > 256 | > 256
O=C(O)c1cn(C2CC2)c2cc(N3CCNCC3)c(F)cc2c1=O [CIPROFLOXACIN] | 0.094 (≈ 0.284 µM) | > 32 | 0.5 (≈ 1.51 µM) | 0.38 (≈ 1.15 µM) | 0.125 (≈ 0.377 µM) | 0.38 (≈ 1.15 µM) | 0.125 (≈ 0.377 µM) | > 32 | > 32 | 24 (≈ 72.4 µM)
CN(C)c1cc(NC(=O)CNC(C)(C)C)c(O)c2c1C[C@H]1C[C@H]3[C@H](N(C)C)C(O)=C(C(N)=O)C(=O)[C@@]3(O)C(O)=C1C2=O [TIGECYCLINE] | 0.094 (≈ 0.161 µM) | 3 (≈ 5.12 µM) | 1.5 (≈ 2.56 µM) | 0.38 (≈ 0.649 µM) | 0.125 (≈ 0.213 µM) | 0.5 (≈ 0.854 µM) | 0.125 (≈ 0.213 µM) | 1.5 (≈ 2.56 µM) | 1.5 (≈ 2.56 µM) | 1.5 (≈ 2.56 µM)
CN(C)c1ccc(O)c2c1C[C@H]1C[C@H]3[C@H](N(C)C)C(O)=C(C(N)=O)C(=O)[C@@]3(O)C(O)=C1C2=O [MINOCYCLINE] | 0.064 (≈ 0.14 µM) | 0.75 (≈ 1.64 µM) | 0.125 (≈ 0.273 µM) | 0.19 (≈ 0.415 µM) | 0.064 (≈ 0.14 µM) | 0.125 (≈ 0.273 µM) | 0.047 (≈ 0.103 µM) | 0.5 (≈ 1.09 µM) | 8 (≈ 17.5 µM) | 1 (≈ 2.19 µM)
NC[C@H]1O[C@H](O[C@H]2[C@H](O)[C@@H](O[C@H]3O[C@H](CO)[C@@H](O)[C@H](N)[C@H]3O)[C@H](N)C[C@@H]2N)[C@H](N)C[C@@H]1O [TOBRAMYCIN] | 0.75 (≈ 1.6 µM) | 4 (≈ 8.56 µM) | 16 (≈ 34.2 µM) | 1 (≈ 2.14 µM) | 1.5 (≈ 3.21 µM) | 2 (≈ 4.28 µM) | 2 (≈ 4.28 µM) | 64 (≈ 137 µM) | 12 (≈ 25.7 µM) | 96 (≈ 205 µM)
CN(C)[C@@H]1C(O)=C(C(N)=O)C(=O)[C@@]2(O)C(O)=C3C(=O)c4c(O)cccc4[C@@](C)(O)[C@H]3C[C@@H]12 [TETRACYCLINE] | 1.5 (≈ 3.38 µM) | 32 (≈ 72 µM) | 3 (≈ 6.75 µM) | 8 (≈ 18 µM) | 3 (≈ 6.75 µM) | 8 (≈ 18 µM) | 1 (≈ 2.25 µM) | 64 (≈ 144 µM) | 32 (≈ 72 µM) | 12 (≈ 27 µM)
